Reference: ChEMBL document CHEMBL1124291, “New actinomycin D analogues as superior chemotherapeutic agents against primary and advanced colon tumors and colon xenografts in nude mice” (J Med Chem, 1988)
Starred links: 1 amine or outer side, 2 acyl side, 3 side chain; linkers in the order of their positions; H or OH if unused. Positions of bridges follow the written chain, without caps; N, C: chain ends. Non-standard residues stand in square brackets, D forms with d. Residues, ends and D or L forms follow the SMILES beside them. Chains are numbered I, II in the order given. Actinocin(9to1) = Cc1c2oc3c(C)ccc(C(=O)[*:1])c3nc-2c(C(=O)[*:2])c(N)c1=O; NMeV = CN[C@H](C(=O)O)C(C)C; Sar = CNCC(=O)O

Tests used:
P388 [1] = test: Antitumor activity against P388/S (AMD sensitive) in male BDF1 mice measured as optimal dose at dose 1.0-5.0 mg/Kg/inj, ip
P388 [2] = test: Antitumor activity against P388/ADR (adriamycin resistant), in male BDF1 mice measured as optimal dose at dose 1.0-5.0 mg/Kg/inj, ip
B16 [3] = test: In vivo antitumor activity against B16 melanoma cells at a optimal dose 300 ug/Kg /inj measured as %ILS (%increase life span); format: functional; details: Mus musculus
How it was run: (§1)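 BDF1 mice in groups of nine were implanted ip on day 0 with 0.2 mL of 1:5 (w/v) B16 melanoma brei; drugs were given ip. Survival is reported as median survival time in days with range, and as %ILS, with survivors counted on day 65 out of total injected.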

B16 [4] = test: In vivo antitumor activity against B16 melanoma cells at dose 300 ug/Kg /inj measured as Mean survival time (MST); format: functional, Mus musculus
How it was run: as §1

MC-38 [5] = test: Number of toxic deaths/number of mice in a group of non tumored mice treated in parallel with the tumor-bearing mice and observed for 100 days at a dose 0.15 mg/Kg; value given as 1/9; format: toxicity; details: mouse, in vivo, 2400 h
How it was run: (§2)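 Non-tumored CDF1 mice were treated in parallel with colon 38 tumor-bearing mice: iv injections on days 1, 5 and 9, groups of nine. Deaths were counted over 100 days of observation and reported as toxic deaths / mice in group.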

HT-29 [6] = test: 50% inhibition of incorporationf precursor [3H]thymidine into DNA HT-29 cell lines; format: functional, cell-based; details: Homo sapiens, HT-29, 2 h
How it was run: (§3)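 HT-29 colon carcinoma monolayers, 10^4 cells per well, five wells per concentration. Drug exposure lasted 2 h, with [³H]thymidine and [2-¹⁴C]uridine (0.5 μCi each) added for the last hour. Cells were washed, trypsinized, counted and precipitated onto glass-fiber filters with 10% TCA. Acid-precipitable radioactivity was measured. IC50 is the concentration inhibiting 50% of incorporation; data are averages of replicate experiments.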

MC-38 [7] = test: Activity against advanced carcinoma C38 Tumor in CDF1 Mice at dose 0.60 mg/kg measured as % inhibition of tumor; format: functional; details: Mus musculus
MC-38 [8] = test: Activity against advanced carcinoma C38 Tumor in CDF1 Mice at dose 0.075 mg/kg measured as % inhibition of tumor; format: functional; details: Mus musculus
MC-38 [9] = test: Activity against advanced carcinoma C38 Tumor in CDF1 Mice at dose 0.45 mg/kg measured as % inhibition of tumor; format: functional; details: Mus musculus
Rattus norvegicus [10] = species on record: Rattus norvegicus; test: The formation of adrenochrome from epinephrine in the absence of SOD(super oxide dismutase); format: functional
How it was run: (§4)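 Drug-stimulated superoxide generation with rat liver microsomal enzymes and NADPH as cofactor. NADPH oxidation was read at 340 nm. Adrenochrome formed from epinephrine was read at 480 nm, with or without superoxide dismutase. % stimulation = [(drug-stimulated rate − basal rate)/basal rate] × 100. Values are mean ± standard error of triplicate analyses.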

MC-38 [11] = test: Number of toxic deaths/number of mice in a group of non tumored mice treated in parallel with the tumor-bearing mice and observed for 100 days at a dose 0.60 mg/Kg; value given as 4/9; format: toxicity; details: mouse, in vivo, 0.6 mg/kg, 2400 h
How it was run: as §2

B16 [12] = test: In vivo Antitumor activity against B16 melanoma cells at dose 250 ug/Kg /inj measured as Mean survival time (MST); format: functional, Mus musculus
How it was run: as §1

Rattus norvegicus [13] = species on record: Rattus norvegicus; test: Percent of the unconverted metabolite from incubation mixture containing rat microsomes; format: functional
How it was run: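 Tritiated analogues were incubated with two systems. (T) sonicated P388 cell homogenates, 37 °C for 16 h. (M) liver microsomes from phenobarbital-induced rats, 6 h with an NADPH-generating system (glucose-6-phosphate dehydrogenase plus glucose 6-phosphate). Metabolites and water-soluble conjugates were isolated, separated by HPLC and expressed as percentages.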

MC-38 [14] = test: Mean survival time of treated /untreategroup x100. (number of over 100-day survivors/ number of total mice in the group) at a dose 0.30 mg/kg; format: functional, Mus musculus; details: dose 0.3 mg/kg
How it was run: (§5)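 CDF1 mice were implanted sc on day 0 with colon 38 adenocarcinoma fragments (70 mg) and given iv drug on days 1, 5 and 9. %T/C = median survival of treated / untreated × 100. Number of mice surviving over 100 days / group total is given in parentheses.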

Rattus norvegicus [15] = species on record: Rattus norvegicus; test: DNA-cleaving ability expressed as % of closed circular pBR322 DNA cleaved at 10 uM conc; format: functional
How it was run: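 pBR322 DNA (200 μM nucleotides) in 10 mM Tris·HCl pH 7.8 and 50 mM NaCl, with 4 mM Na₂S₂O₄ and 100 μM FeCl₂. Incubated with drug for 1 h at 20 °C, kept air-saturated. Supercoiled and open-circular forms were separated by agarose gel electrophoresis, stained with ethidium bromide and quantitated by densitometry. % cleaved was calculated from the open- and closed-circular amounts.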

MC-38 [16] = test: Activity against advanced carcinoma C38 Tumor in CDF1 Mice at dose 0.15 mg/kg measured as % inhibition of tumor; format: functional; details: Mus musculus
MC-38 [17] = test: Mean survival time of treated /untreategroup x100. (number of over 100-day survivors/ number of total mice in the group) at a dose 0.15 mg/kg; format: functional, Mus musculus
How it was run: as §5

P388 [18] = test: Antitumor activity in P388/S(AMD sensitive) in male BDF1 mice measured as optimal dose at dose 0.075-2.5 mg/kg/injection, ip
P388 (Mus musculus) = test: Percent of the unconverted metabolite from incubation mixture containing tumor cell homogenate(T)
P388 [19] = test: Antitumor activity in P388/ADR (adriamycin resistant), in male BDF1 mice measured as optimal dose at dose
MC-38 [20] = test: Number of toxic deaths/number of mice in a group of non tumored mice treated in parallel with the tumor-bearing mice and observed for 100 days at a dose 0.30 mg/Kg; value given as 0/9; format: functional, Mus musculus
How it was run: as §2

Rattus norvegicus [21] = species on record: Rattus norvegicus; test: Stimulation of NADPH oxidation in the presence of rat liver microsomes; format: functional
How it was run: as §4

Rattus norvegicus [22] = species on record: Rattus norvegicus; test: The formation of adrenochrome from epinephrine in the presence of SOD(super oxide dismutase); + denotes ' Inhibited'; format: functional
How it was run: as §4

MC-38 [23] = test: Mean survival time of treated /untreategroup x100. (number of over 100-day survivors/ number of total mice in the group) at a dose 0.45 mg/kg; format: functional, Mus musculus
How it was run: as §5

B16 [24] = test: In vivo Antitumor activity against B16 melanoma cells at a optimal dose measured as %ILS (%increase life span); format: functional, Mus musculus
How it was run: as §1

HT-29 [25] = test: 50% inhibition of incorporationf precursor [3H]thymidine into RNA HT-29 cell lines; format: functional, cell-based; details: Homo sapiens, HT-29, 2 h; in the assay text read “[14C]uridine” for “[3H]thymidine”
How it was run: as §3

MC-38 [26] = test: Number of toxic deaths/number of mice in a group of non tumored mice treated in parallel with the tumor-bearing mice and observed for 100 days at a dose 0.075 mg/Kg; value given as 0/9; format: functional, Mus musculus
How it was run: as §2

MC-38 [27] = test: Number of toxic deaths/number of mice in a group of non tumored mice treated in parallel with the tumor-bearing mice and observed for 100 days at a dose 0.45 mg/Kg; value given as 1/9; format: toxicity; details: mouse, in vivo, 2400 h
How it was run: as §2

P388 [28] = test: 50% inhibition of incorporation precursor [14C]uridine into RNA P388 cell lines; format: functional, cell-based; details: Mus musculus
MC-38 [29] = test: Mean survival time of treated /untreated group x100. (number of over 100-day survivors/ number of total mice in the group) at a dose 0.60 mg/kg; format: functional, Mus musculus; details: dose 0.6 mg/kg
How it was run: as §5

pBR322 plasmid DNA = test: DNA-cleaving ability expressed as % of closed circular pBR322 DNA cleaved at 100 uM conc
P388 [30] = test: 50% inhibition of incorporation of precursor [3H]thymidine into DNA P388 cell lines; format: functional, cell-based; details: Mus musculus, P388, 2 h
MC-38 [31] = test: Activity against advanced carcinoma C38 Tumor in CDF1 Mice at dose 0.30 mg/kg measured as % inhibition of tumor; format: functional; details: Mus musculus
MC-38 [32] = test: Mean survival time of treated /untreategroup x100. (number of over 100-day survivors/ number of total mice in the group) at a dose 0.075 mg/kg; format: functional, Mus musculus
How it was run: as §5

For CO[C@@]12[C@H](COC(N)=O)C3=C(C(=O)C(C)=C(N)C3=O)N1C[C@@H]1N[C@@H]12 [MITOMYCIN], the optimal dose (P388 [1]) was 3 mg/kg and the optimal dose (P388 [2]) was 3 mg/kg.

Cc1nc2c(C(=O)N[C@@H]3C(=O)N[C@H](C(C)C)C(=O)N4CCC[C@H]4C(=O)N(C)CC(=O)N(C)[C@@H](C(C)C)C(=O)O[C@@H]3C)c3nc4c(C(=O)N[C@@H]5C(=O)N[C@H](C(C)C)C(=O)N6CCC[C@H]6C(=O)N(C)CC(=O)N(C)[C@@H](C(C)C)C(=O)O[C@@H]5C)c(N)c(=O)c(C)c-4oc3c(C)c2o1 showed an ILS at 0.3 mg/kg (B16 [3]) of 124% and an MST (B16 [4]) of 65.

For Cc1c2oc3c(C)ccc(C(=O)N[C@@H]4C(=O)N[C@H](C(C)C)C(=O)N5CCC[C@H]5C(=O)N(C)CC(=O)N(C)[C@@H](C(C)C)C(=O)O[C@@H]4C)c3nc-2c(C(=O)N[C@@H]2C(=O)N[C@H](C(C)C)C(=O)N3CCC[C@H]3C(=O)N(C)CC(=O)N(C)[C@@H](C(C)C)C(=O)O[C@@H]2C)c(N)c1=O [DACTINOMYCIN] (I: T[dV]P[Sar][NMeV] / II: T[dV]P[Sar][NMeV]; ester I:1-I:C, II:1-II:C; linker I:N-II:N via Actinocin(9to1)), the Toxic deaths (MC-38 [5]) was 1, the IC50 (HT-29 [6]) was 900 nM and the inhibition in vivo at 0.6 mg/kg (MC-38 [7]) was 89%. The inhibition in vivo at 0.075 mg/kg (MC-38 [8]) was 30%, the inhibition in vivo at 0.45 mg/kg (MC-38 [9]) was 83% and the Adrenochrome formation (Rattus norvegicus [10]) was 2.29 nM min-1 (mg of protein)-1. It also gave a Toxic deaths (MC-38 [11]) of 4, an MST (B16 [12]) of 43 and an Activity (Rattus norvegicus [13]) of 100%. It also gave a T/C (MC-38 [14]) of 134%, an Activity (Rattus norvegicus [15]) of 10% and an inhibition in vivo at 0.15 mg/kg (MC-38 [16]) of 30%. The T/C (MC-38 [17]) was 107%, the optimal dose (P388 [18]) was 0.25 mg/kg and the Activity (P388 (Mus musculus)) was 100%. The optimal dose (P388 [19]) was 0.25 mg/kg, the Toxic deaths (MC-38 [20]) was 0 and the NADPH oxidation (nM min-1 (mg of protein)-1) (Rattus norvegicus [21]) was 10. The Adrenochrome formation (Rattus norvegicus [22]) was “Inhibited”, the T/C (MC-38 [23]) was 170% and the ILS (B16 [24]) was 48%. For the same compound, the IC50 (HT-29 [25]) was 100 nM, the Toxic deaths (MC-38 [26]) was 0 and the Toxic deaths (MC-38 [27]) was 1. The IC50 (P388 [28]) was 50 nM, the T/C (MC-38 [29]) was 103% and the Activity (pBR322 plasmid DNA) was 22%. It also gave an IC50 (P388 [30]) of 1100 nM, an inhibition in vivo at 0.3 mg/kg (MC-38 [31]) of 67% and a T/C (MC-38 [32]) of 100%.
